# Assay outcomes as filed in PubChem BioAssay.
# An excerpt weighted towards active compounds, which were near 3.7% of everything screened.
# m-calpain inh = inhibitors of pig calpain II, primary screen, biochemical, fluorogenic peptide substrate, 1536-well. purified calpain II, 30 min. inhibition, % at 16 µM. 220,000 compounds, 0.37% hits;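 active means inhibition above about 50%, limit read from the data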
# MDM2 E3 inh = MDM2-luciferase reporter signal enhancers, primary screen, MDM2 E3 ligase inhibitor project, cell-based, luminescence, 1536-well | E3 ubiquitin-protein ligase Mdm2 (Homo sapiens), Q00987 | signal enhancement, % at 5 µM | cell-based MDM2 ubiquitination luciferase reporter, 2 h; 0 = plate control, 100 = twice control, blank-subtracted | 210,000 compounds, 0.11% hits;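 active means signal enhancement of 30% or more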;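 further: luminescence tracks abundance of the self-degrading MDM2-luciferase fusion protein; higher signal means inhibition of MDM2 E3 ligase activity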
#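 Assay system: mammalian cells stably expressing self-ubiquitinating, self-degrading MDM2 E3–luciferase fusion. Quantity: 2000 cells in each well. Medium: DMEM culture medium. Compound dosing: single-point 5 µM. Timing: cell settling 4 h, compound treatment 2 h, both 37 °C. Technique: luciferase luminescence. Read-out basis: percent signal gain over controls, blank-subtracted. Benchmarks: plate controls and plate blanks.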
# Cl transport mod = KCC2 cotransporter modulators, thallium flux, primary screen, cell-based, HEK293 KCC2, FluoZin-2 fluorescence, MLSMR | 190,000 compounds, 2.2% hits | B-score of Tl+ flux slope (higher = more flux/activation; lower = inhibition) at 10 µM | KCC2 cells, thallium flux FluoZin-2 fluorescence;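 active means thallium flux slope and its plate-corrected score both differing from the plate sample mean at a set confidence after two filtering rounds, in either direction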;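 further: slope of fluorescence scaled to starting intensity during 10 to 20 s after thallium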
# Target sequence (Q9H2X9 whole entry, looked up): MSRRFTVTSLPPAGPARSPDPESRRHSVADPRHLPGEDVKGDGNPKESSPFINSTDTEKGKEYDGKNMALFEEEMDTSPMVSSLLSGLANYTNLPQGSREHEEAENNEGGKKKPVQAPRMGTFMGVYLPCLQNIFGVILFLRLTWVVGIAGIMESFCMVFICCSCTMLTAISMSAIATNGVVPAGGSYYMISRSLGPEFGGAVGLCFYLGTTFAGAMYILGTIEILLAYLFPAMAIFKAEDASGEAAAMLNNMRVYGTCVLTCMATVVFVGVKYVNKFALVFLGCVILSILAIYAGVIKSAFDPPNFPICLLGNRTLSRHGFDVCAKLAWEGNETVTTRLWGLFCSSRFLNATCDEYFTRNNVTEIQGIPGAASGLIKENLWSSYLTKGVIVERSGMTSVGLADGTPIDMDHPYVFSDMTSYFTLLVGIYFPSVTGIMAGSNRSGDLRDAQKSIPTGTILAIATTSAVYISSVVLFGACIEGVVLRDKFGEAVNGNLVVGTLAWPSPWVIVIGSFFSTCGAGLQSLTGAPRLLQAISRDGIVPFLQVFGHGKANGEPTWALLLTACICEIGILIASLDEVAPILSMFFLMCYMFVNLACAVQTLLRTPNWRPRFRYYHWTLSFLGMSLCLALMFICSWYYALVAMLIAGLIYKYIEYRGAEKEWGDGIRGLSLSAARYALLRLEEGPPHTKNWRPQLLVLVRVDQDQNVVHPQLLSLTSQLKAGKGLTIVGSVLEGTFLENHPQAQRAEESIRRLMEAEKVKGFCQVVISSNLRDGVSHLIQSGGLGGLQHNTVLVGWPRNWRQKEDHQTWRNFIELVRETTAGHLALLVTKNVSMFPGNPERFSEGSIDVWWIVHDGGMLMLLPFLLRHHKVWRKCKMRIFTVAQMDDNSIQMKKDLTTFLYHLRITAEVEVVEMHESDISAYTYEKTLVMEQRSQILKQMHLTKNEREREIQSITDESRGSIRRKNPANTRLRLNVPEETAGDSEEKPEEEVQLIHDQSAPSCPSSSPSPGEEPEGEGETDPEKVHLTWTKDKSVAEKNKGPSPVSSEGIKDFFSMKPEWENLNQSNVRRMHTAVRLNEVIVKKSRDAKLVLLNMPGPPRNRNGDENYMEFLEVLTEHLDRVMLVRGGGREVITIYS
# Arbovirus anti = antivirals against arbovirus infection, primary screen, cell-based, full library, 10K replicate subset | arbovirus infection cell-based antiviral screen | 200,000 compounds, 0.37% hits | inhibition, % at 10 µM; in the data active means inhibition above about 30%
# ROMK mod = ROMK potassium channel modulators, primary screen, cell-based, thallium flux, MLSMR library | Tet-inducible ROMK, thallium flux fluorescence; actives lie on both sides | B-score at 10 µM | 130,000 compounds, 2% hits | AID 1918, 2009;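 active means signal ratio slope over the read window, or its plate-corrected B-score, at least 3 SD from the plate mean, either direction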;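 further: B-score of the F/F0 ratio slope over 7 to 12 s after thallium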
# PKD1 inh = inhibitors of human PKD1 kinase, biochemical, fluorescence polarization | PKD1 kinase fluorescence polarization assay | Serine/threonine-protein kinase D1 (Homo sapiens), Q15139 | 200,000 compounds, 0.056% hits | inhibition, % (concentration not given with the values); in the data active means inhibition above about 50%
# The depositor's hits bear a star; i = inactive; . = no result shown.
SMILES,m-calpain inh,MDM2 E3 inh,Cl transport mod,Arbovirus anti,ROMK mod,PKD1 inh
O=C1C2C3C=CC(C3)C2C(=O)N1c1ccc(Cc2ccncc2)cc1 (stereo unspecified),13,-28,0.43,3,.,-2
Cc1cccc(CN2C(=O)c3ccccc3Sc3ccc(C(=O)O)cc32)c1,-8,-4,-1.7,.,-0.18,.
CC(C)(C)NC(=O)NC(=O)CN1CCN(c2ccc(O)cc2)CC1,74*,-11,-0.89,3,-0.36,-8
CC(C)Oc1cccc(C(=O)C2CCCN(S(C)(=O)=O)C2)c1 (stereo unspecified),-15,-3,0.52,0,0.42,-5
O=S(=O)(c1ccc(NC(=S)NCc2ccco2)cc1)N1CCCCC1,21,-5,-0.12,.,.,.
NC(=S)n1[nH]c(-c2ccc([N+](=O)[O-])cc2)c(N=Nc2cccc(Cl)c2)c1=O,-170,-9,5.8*,4,-0.53,0
COc1ccc(NC(=O)c2noc(C(C)C)c2[N+](=O)[O-])cc1,53*,-17,0.32,10,-0.43,3
COc1ccc(/C=C(/C#N)C(=O)Nc2cc(C)ccc2C)cc1C(=O)O,-9,-38,0.47,3,-0.54,-4
COc1ccc(-c2cn3nc4c(nc3n2)CCCC4)cc1,i,-12,.,-5,-3.2*,5
CC1=NN(c2ccccc2)C(=O)/C1=C/c1c(O)n(-c2ccc(F)c(Cl)c2)[nH]c1=O,31,-16,-8.3*,-30,.,-4
O=C(Nc1ccc(Cc2ccncc2)cc1)c1ccc(S(=O)(=O)N2CCCC2)cc1,14,-35,-1.1,-18,0.015,-12
COc1cc(/C=N/Nc2snc(SC)c2C#N)cc(OC)c1OC,-46,-22,-0.81,-13,.,-3
CCCc1sc(N)nc1-c1ccc(C)cc1,12,-3,-2,-9,-0.026,-3
O=C(NC(=S)N1CCc2ccccc21)c1ccccc1Br,8,-3,60*,-20,.,1
COCCCNC(=O)c1ccccc1-c1cc(C)no1,10,-1,0.71,.,.,.
CC(=O)c1sc(C(C)(C)C)cc1NC(=O)c1ccccc1C(=O)O,-2,-15,-0.14,.,.,.
O=C1c2ccccc2C(=O)N1CCOc1ccccc1,.,.,-0.42,.,.,4
O=C(NNC(=O)c1cccs1)c1ccc([N+](=O)[O-])cc1,27,-8,-2.6,35*,0.89,-5
OC(CNc1nc2ccccc2s1)c1ccccc1 (stereo unspecified),13,-4,-0.33,9,0.015,-5
CCn1c(NC(=S)Nc2ccccc2)nc2ccccc21,-10,-32,13*,-3,.,-5
Cc1nc2ccccc2nc1SCC(=O)N1CCC(C)CC1,11,-7,.,1,.,4
Cc1ccc(C2Nc3ccc4ccccc4c3C3=C2C(=O)CC(C)(C)C3)o1 (stereo unspecified),-165,.,-0.16,-20,-1.1,8
Cc1[nH]n(-c2ccccc2)c(=O)c1N=Nc1nccs1,20,-8,25*,-13,13*,0
COc1cc(/C=N/n2cnnc2)ccc1OS(=O)(=O)c1ccccc1[N+](=O)[O-],59*,4,0.099,4,.,-4
CCN(CC(=O)Nc1ccc2c(c1)OCO2)Cc1nc2ccccc2c(=O)[nH]1,4,7,-0.0096,-1,.,-2
CCCCC(=O)OCC(=O)c1[nH]c(C)c(C(C)=O)c1C,89*,-19,-1.3,5,0.21,-8
CN1C(=O)S/C(=C\c2ccccc2OCc2ccc(C(=O)O)cc2)C1=O,-31,-6,-2.4,-1,-0.072,-6
Cc1cccc(OCc2n[nH]c(=S)n2C2CCCCC2)c1,61*,1,-0.06,-23,-0.059,-1
CCOC(=O)c1cc(NC(=O)CC(C)(C)CC(=O)O)ccc1N1CCCCC1,7,-11,0.1,.,.,.
